About 2,000 (0.54%) of roughly 370,000 compounds were called active. The sample as a whole holds a higher share of actives than the screen did. A number with no mark means an inactive call.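 The calls were made as follows: active = inhibition exceeding the mean over every tested compound plus 3 SD (cut at about 30% in these data); inactive = the rest.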

Sequence of (Lyso)-N-acylphosphatidylethanolamine lipase (Mus musculus) (Q8VD66 whole entry, looked up): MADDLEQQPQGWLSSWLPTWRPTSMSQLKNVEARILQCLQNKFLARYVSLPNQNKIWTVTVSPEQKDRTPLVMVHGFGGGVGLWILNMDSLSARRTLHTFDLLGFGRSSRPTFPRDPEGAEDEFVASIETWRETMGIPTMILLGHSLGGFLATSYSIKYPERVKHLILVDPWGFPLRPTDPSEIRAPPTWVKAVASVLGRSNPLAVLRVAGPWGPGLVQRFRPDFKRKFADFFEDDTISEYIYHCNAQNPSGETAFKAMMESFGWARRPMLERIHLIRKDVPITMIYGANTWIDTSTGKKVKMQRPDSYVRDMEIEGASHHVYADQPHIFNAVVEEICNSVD

The target in this assay is (Lyso)-N-acylphosphatidylethanolamine lipase (Mus musculus) (UniProt Q8VD66). As to the kind of experiment: mouse ABHD4 hydrolase activity blockers – biochemical, fluorescence polarization, primary screen (AID 720543).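 Also: 0% = plate median of compound wells and 100% = S159A mutant with DMSO.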 To be noted: purified mABHD4, FP-Rh probe fluorescence polarization; at 8.92 µM; stronger effect = higher value. The procedure, abridged:
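assay system = mABHD4 protein | compound dosing = single nominal dose of 8.92 µM, 0.89% DMSO final | read-out basis = percent inhibition of probe binding, normalized to plate controls | schedule = Enzyme–compound pre-incubation 45 min, then probe 60 min, both 25 °C | detection = fluorescence polarization, excitation 525 nm, emission 598 nm, BODIPY TMR filters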
(In fluorescence polarisation assays a small probe gives low polarisation when free and higher when bound to something large.)
With `Clc1ccc2nc(CSc3ccccc3)cn2c1`, the inhibition was 0.19%.
With `COc1cc(/C(=C/c2ccccc2)c2ccccc2)c2c(c1)oc1ccccc12`, the inhibition is -1.7%.
As for `C=CCN(Cc1ccc2c(c1)OCO2)C(C#CC1CC1)C(C)(C)C` (stereo unspecified), the inhibition was 7.34%.
In the case of `CC(C)(C)c1ccc(S(=O)(=O)NC(=O)C2(C)CCN2C(=O)CC2CC2)cc1` (stereo unspecified), the inhibition was -2.61%.
Take `CCOC(=O)[C@]12CCCC3=C1N(CCC3)C(=O)[C@@H](CC(=O)NCc1cccs1)C2`: the inhibition was -5.06%.
The figure for `Cc1ccccc1N1CCN(Cc2nc(Cc3ccccc3F)no2)CC1` is -7.9%; for `Cc1cccc(NC(=O)C[C@H]2CC[C@H]3[C@@H](COc4ccc(NC(=O)Nc5ccccc5)cc4C(=O)N3C)O2)c1` it is 7.9%.
Then `Cc1cccc(N2CCN(Cc3nc(C4CC4)no3)CC2)n1`, with 53.8% (active); and `O=C(COC(=O)c1ncc(Cl)c(Cl)c1Cl)NC1CCS(=O)(=O)C1` (stereo unspecified), with 2.44%.
`CC(CNc1ccc([N+](=O)[O-])c2cccnc12)Nc1c([N+](=O)[O-])cc(C(F)(F)F)cc1[N+](=O)[O-]` (stereo unspecified): the inhibition was 3.66%.
Then `CCOC(=O)c1cc(-c2sc(NC(=O)c3ccccc3)nc2C)n(-c2ccc(Br)cc2)n1`, with 1.18%.
For `CCCN1C(=O)c2[nH]nc(-c3ccccc3)c2C1c1ccccc1` (stereo unspecified), the inhibition was -7.15%.
For `CCCCC(=O)N[C@@H]1CC[C@@]23CCCN2C(=O)CCC[C@H]3[C@H]1C`, the inhibition is 3.19%.
For the compound `CCOC(=O)[C@H]1[C@H]2COc3ccc(Cl)cc3[C@@H]2N2C(=O)c3cc(C)ccc3NC(=O)[C@@]12C`, the inhibition was 2.18%.
For `Cc1coc2c(O)cc3c(c12)OC1(N2CCCCC2)C(=O)NCCCC31` (stereo unspecified), the inhibition is 35.3% (active).
For `Cc1ccc(S/C(=N\S(=O)(=O)c2ccc(Cl)cc2)c2ccccc2)cc1`, the inhibition was 7.36%.
In the case of `CC1(C)OC(=O)C(=CNC(CO)C(=O)O)C(=O)O1` (stereo unspecified), the inhibition is 5.15%.
Consider `Cc1cc(C)cc(NC(=O)N2CCC(N(C)CCC(C)C)CC2)c1`, for which the inhibition was -1.26%.
For `CCOc1ccccc1C(=O)N1CCC[C@@H]1C(=O)N1CCC[C@H]1C(=O)NCc1ccccc1`, the inhibition was 1.14%.
In the case of `Cc1oc2cc([N+](=O)[O-])c(O)c([N+](=O)[O-])c2c1C(=O)c1ccc(Br)cc1`, the inhibition is 8.71%.
Consider `O=C(c1cccc(C(F)(F)F)c1)N1CC[C@H]2[C@H](CCCN2Cc2cc(F)cc(F)c2)C1`, for which the inhibition is -3.78%.
For `CCC(C)Cn1c(O)cc2nn(-c3nc4ccccc4s3)c(=O)c-2c1C` (stereo unspecified), the inhibition was 44.6% (active).
Consider `CCOc1c(Br)cc(/C=C2\C(=O)N(CCC#N)N=C2C)cc1OC`, for which the inhibition was -10.7%.
The figure for `CC(C)COC(=O)n1c(=O)oc2ccc(S(=O)(=O)N3CCCCC3)cc21` is 42.3% (active).
`O=c1ccc2c(-c3ccccc3S(=O)(=O)O)c3ccc(O)c(O)c3oc-2c1O`: the inhibition was 34% (active).
For `Cc1cc2ccccc2n1CCNC(=O)COc1ccc2ccccc2c1`, the inhibition was 40.9% (active).
With `CC1CCN(c2ccc(S(=O)(=O)Nc3cc(C(=O)O)cc(C(=O)O)c3)cc2[N+](=O)[O-])CC1`, the inhibition was -0.48%.
Then `Cc1cc2nc3c(=O)[nH]c(=O)nc-3n(C[C@H](O)[C@H](O)[C@H](O)CO)c2cc1C`, with 15.4%; and `CCOc1cc(/C=C2/N=C(c3ccc(C(C)(C)C)cc3)OC2=O)cc(Cl)c1OS(C)(=O)=O`, with 37.3% (active).
`CC(=O)Nc1ccc(NC(=O)c2ccc3c(c2)C(=O)N(c2ccccc2C)C3=O)cc1`: the inhibition was -1.82%.
With `C=CCNC(=S)N1CCN(CCN=Cc2c(C)[nH]n(-c3ccc([N+](=O)[O-])cc3)c2=O)CC1`, the inhibition was -6.41%.
For the compound `O=C1COc2ccc(C(=O)COC(=O)c3ccccc3Cl)cc2N1`, the inhibition is -1.93%.
On to `Clc1ccc(C2=CSC3=Nc4cccc5cccc(c45)N23)cc1`, for which the inhibition was 38.4% (active).
As to `CN(C)CC(=O)N[C@@H]1C[C@@H]2O[C@H](CO)CC[C@@H]2O[C@@H]1CCc1ccc(C#Cc2ccccc2)cc1`, the inhibition was 3.38%.
`COC(=O)[C@]12C[C@H](CC(=O)NCCCCc3ccccc3)C(=O)N(Cc3ccc4c(c3)OCO4)C1=C[C@H](C(C)(C)C)O[C@@H]2C`: the inhibition was 0.01%.
Take `CCOC(=O)C1=C(C)N=C2c3ccccc3C(=O)C2C1c1ccc(Br)cc1` (stereo unspecified): the inhibition was 46.9% (active).
Consider `O=C(OCC#CCSc1nnc(-c2ccco2)o1)c1ccc(F)cc1`, for which the inhibition is -9.72%.
For `O=C1CC(c2ccccc2)C(c2ccccc2)=NN1` (stereo unspecified), the inhibition is -2.08%.
Then `O=C(CN1CCCCCC1)N1c2ccccc2Sc2ccc(C(F)(F)F)cc21`, with -5.91%; and `C#CCN([C@H](C(=O)OC)C(C)CC)S(=O)(=O)c1ccccc1Br` (stereo partly specified), with -0.06%.
Turning to `COc1ccc(Cn2ccc3ccc(-c4ccc5ccn(Cc6ccccc6C)c5c4)cc32)cc1`, the inhibition was 7.66%.
Regarding `Cc1ccc(Nc2ccccc2N)cc1`, the inhibition is 28.9%.
With `COc1ccc(Br)cc1CN(C)CC(=O)Nc1cc(Cl)cc(Cl)c1`, the inhibition was 6.47%.
As for `CN1C[C@]2(C=C3CCCCC3n3c(=O)n(-c4ccccc4)c(=O)n32)N=C1NC(=O)c1ccccc1` (stereo partly specified), the inhibition was 0.57%.
As to `COc1ccnc(C(=O)N2CCC(Oc3cccnc3)CC2)c1`, the inhibition is 3.41%.
`CCc1ccc(-c2nn(-c3ccccc3)cc2CSC(=N)N)cc1`: the inhibition was 52.2% (active).
As to `CC(C)CNC(=O)OCc1cn(Cc2ccc(F)cc2)nn1`, the inhibition was -1.25%.
As to `COc1ccccc1-c1n[nH]nc1C1=CC(=O)CC(C)(C)C1`, the inhibition was -5.54%.
For `O=C1CC(c2ccc3c(c2)OCO3)N=C2N(CC3CC3)C/C(=C/c3ccccc3)N12` (stereo unspecified), the inhibition was 5.86%.
Then `COc1ccc(-n2c(SCC(=O)Nc3ccc4cn[nH]c4c3)nnc2-c2cccnc2)cc1`, with 0.5%; and `Cn1c(SCC(=O)N/N=C/c2ccc(O)c(O)c2)nc2ccccc21`, with 30.7% (active); and `O=c1c2ccccc2ccc2ccc(P(=O)(O)O)cc12`, with 12%.
Take `O=C(Nc1cc(S(=O)(=O)Nc2ccc(Cl)cc2)ccc1O)c1ccc(F)cc1F`: the inhibition was -6.3%.
Then `N#C/C(=C\c1ccc(O)c(O)c1)C(=O)NCc1ccccc1`, with 47% (active); and `COC(=O)[C@]12C[C@H](CC(=O)NCc3ccccc3)C(=O)N(Cc3ccccc3)C1=C[C@H](COCc1ccccc1)O[C@@H]2C`, with -5.73%.
The figure for `COCCNC(=S)c1ccc(OC)cc1` is 4.41%.

As a reminder, the inhibition is the change of the read-out against control, counted positive when it falls.
